According to ChEMBL document CHEMBL4196006, “Aryl thiosemicarbazones for the treatment of trypanosomatidic infections” (Eur J Med Chem, 2018):
Activity calls are given as the source filed them. The rule behind the calls is not given here.

Tests used:
[1] = biological target: T1, Pteridine reductase 1 (Leishmania major) (UniProt Q01782); test: Inhibition of Leishmania major PTR1 at 50 uM using H2B as substrate in presence of NADPH by photometric analysis relative to control
T1 sequence (whole entry): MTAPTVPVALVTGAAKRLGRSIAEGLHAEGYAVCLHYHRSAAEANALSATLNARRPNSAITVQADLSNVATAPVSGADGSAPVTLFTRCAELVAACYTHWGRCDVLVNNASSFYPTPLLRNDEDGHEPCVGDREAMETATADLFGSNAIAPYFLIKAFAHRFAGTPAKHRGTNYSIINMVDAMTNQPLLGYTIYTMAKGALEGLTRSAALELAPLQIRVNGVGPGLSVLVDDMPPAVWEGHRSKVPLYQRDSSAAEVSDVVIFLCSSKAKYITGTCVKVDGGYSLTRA

[2] = Cytotoxicity against human A549 cells assessed as growth inhibition at 10 uM after 48 hrs by CellTiter-Glo assay relative to control; values are per cent of control; settings: A549 cells
[3] = Cytotoxicity against human 786-O cells assessed as inhibition of mitochondrial viability at 10 uM after 6 hrs by CMXRos staining based assay relative to control; type: cell-based, 786-0; settings: read-out: INH
In short: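 Mitochondrial toxicity monitored by MitoTracker Red CMXRos uptake and high-content imaging; compound at 10 μM, triplicate.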

Trypanosoma brucei [4] = test: Potentiation of methotrexate-induced antitrypanosomal activity against Trypanosoma brucei Lister 427 bloodstream form at 10 uM after 72 hrs by resazurin dye-based assay relative to control; type: functional
hERG (KCNH2) = hERG (KCNH2) (Homo sapiens, UniProt Q12809); test: Inhibition of human ERG at 10 uM incubated for 2 hrs by fluorescence polarisation assay relative to control
Sequence of hERG (KCNH2) (Q12809 whole entry): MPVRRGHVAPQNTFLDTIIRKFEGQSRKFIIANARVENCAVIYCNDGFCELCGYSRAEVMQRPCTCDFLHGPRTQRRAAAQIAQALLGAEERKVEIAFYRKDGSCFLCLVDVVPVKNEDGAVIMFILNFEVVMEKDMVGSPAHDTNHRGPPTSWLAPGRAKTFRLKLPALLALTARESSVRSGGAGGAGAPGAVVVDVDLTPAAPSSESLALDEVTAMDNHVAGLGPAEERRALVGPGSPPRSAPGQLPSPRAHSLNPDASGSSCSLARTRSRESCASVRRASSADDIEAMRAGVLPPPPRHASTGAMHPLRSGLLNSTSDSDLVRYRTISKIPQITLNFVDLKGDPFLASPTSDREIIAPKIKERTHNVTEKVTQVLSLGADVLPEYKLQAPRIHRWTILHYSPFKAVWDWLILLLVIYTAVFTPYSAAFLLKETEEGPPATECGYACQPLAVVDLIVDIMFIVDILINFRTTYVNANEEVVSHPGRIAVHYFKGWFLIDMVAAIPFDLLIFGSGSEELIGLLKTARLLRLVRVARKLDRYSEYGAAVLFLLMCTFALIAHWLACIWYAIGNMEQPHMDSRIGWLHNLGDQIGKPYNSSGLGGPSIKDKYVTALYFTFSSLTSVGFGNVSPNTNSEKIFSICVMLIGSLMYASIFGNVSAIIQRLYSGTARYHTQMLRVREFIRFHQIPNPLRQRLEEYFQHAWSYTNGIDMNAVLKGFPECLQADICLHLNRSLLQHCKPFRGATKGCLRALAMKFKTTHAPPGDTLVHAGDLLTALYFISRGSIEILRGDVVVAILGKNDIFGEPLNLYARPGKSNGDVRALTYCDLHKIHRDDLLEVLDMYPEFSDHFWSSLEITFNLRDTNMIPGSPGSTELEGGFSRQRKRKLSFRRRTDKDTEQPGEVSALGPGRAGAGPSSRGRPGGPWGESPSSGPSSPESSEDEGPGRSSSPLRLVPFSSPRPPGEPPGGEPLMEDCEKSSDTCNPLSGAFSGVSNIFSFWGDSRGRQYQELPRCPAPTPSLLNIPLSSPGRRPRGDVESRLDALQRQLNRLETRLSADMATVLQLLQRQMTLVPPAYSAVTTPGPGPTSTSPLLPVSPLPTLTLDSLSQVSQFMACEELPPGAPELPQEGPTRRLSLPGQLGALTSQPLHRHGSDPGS

CYP2D6 = CYP2D6 (Homo sapiens, UniProt P10635); test: Inhibition of human microsomal CYP2D6 expressed in baculovirus infected BTI-TN-5B1-4 cells at 10 uM incubated for 30 mins by luciferase assay relative to control; type: ADME
Sequence of CYP2D6 (P10635 whole entry): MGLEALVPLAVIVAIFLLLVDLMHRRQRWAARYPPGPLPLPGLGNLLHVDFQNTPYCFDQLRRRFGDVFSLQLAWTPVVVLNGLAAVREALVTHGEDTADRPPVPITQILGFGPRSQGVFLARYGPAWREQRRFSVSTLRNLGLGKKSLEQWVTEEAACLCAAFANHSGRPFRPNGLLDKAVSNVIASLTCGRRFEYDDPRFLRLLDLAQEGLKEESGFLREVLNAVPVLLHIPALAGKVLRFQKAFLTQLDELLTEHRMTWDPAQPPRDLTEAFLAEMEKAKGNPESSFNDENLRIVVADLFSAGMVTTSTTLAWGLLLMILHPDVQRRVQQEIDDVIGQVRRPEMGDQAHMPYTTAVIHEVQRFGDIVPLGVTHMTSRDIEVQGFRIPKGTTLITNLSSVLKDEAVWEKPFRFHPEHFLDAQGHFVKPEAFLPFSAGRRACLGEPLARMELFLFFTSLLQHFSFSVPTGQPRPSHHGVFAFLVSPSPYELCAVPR
In short: (§1)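 CYP1A2, 2C9, 2C19, 2D6 and 3A4 in microsomes from baculovirus-infected insect cells, each with a P450-Glo luminogenic substrate. Inhibition read as loss of light; single-point at 10 μM, triplicate.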

WI-38 = test: Cytotoxicity against human WI38 cells assessed as growth inhibition at 10 uM after 48 hrs by CellTiter-Glo assay relative to control; values are per cent of control; settings: wi-38, 48 h, 10 µM
CYP1A2 = biological target: T2, CYP1A2 (Homo sapiens, UniProt P05177); test: Inhibition of human microsomal CYP1A2 expressed in baculovirus infected BTI-TN-5B1-4 cells at 10 uM incubated for 30 mins by luciferase assay relative to control; type: ADME; in short: as §1
T2 sequence (P05177 whole entry): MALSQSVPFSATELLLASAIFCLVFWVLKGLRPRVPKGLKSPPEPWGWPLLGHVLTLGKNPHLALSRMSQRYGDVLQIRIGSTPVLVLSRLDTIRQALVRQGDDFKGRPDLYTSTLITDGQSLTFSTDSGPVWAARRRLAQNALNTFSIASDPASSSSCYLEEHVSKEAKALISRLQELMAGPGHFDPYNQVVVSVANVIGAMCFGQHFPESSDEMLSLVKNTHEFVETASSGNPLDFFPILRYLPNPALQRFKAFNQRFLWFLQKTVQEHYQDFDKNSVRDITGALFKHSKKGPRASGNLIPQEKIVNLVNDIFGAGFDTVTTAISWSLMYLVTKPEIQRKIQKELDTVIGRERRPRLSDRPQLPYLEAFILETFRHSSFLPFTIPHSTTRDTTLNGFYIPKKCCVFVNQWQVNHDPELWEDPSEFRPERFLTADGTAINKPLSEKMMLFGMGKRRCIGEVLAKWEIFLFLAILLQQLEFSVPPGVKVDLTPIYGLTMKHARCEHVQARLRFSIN

Leishmania infantum = test: Antileishmanial activity against Leishmania infantum amastigote form assessed as parasite growth inhibition at 50 uM after 72 hrs by steady-Glo reagent based assay relative to control; type: functional; settings: read-out: GI
In short: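 Intramacrophage L. infantum amastigotes in THP-1-derived macrophages, tested at 50 μM or in dose-response. Plates held 72 h at 37 °C, 5% CO2. Medium was replaced by PBS, macrophages lysed, and parasites read by Steady-Glo luminescence. High-content imaging gave host cell number, infection ratio (infected/total cells) and parasites per infected cell. Values are means of at least two independent experiments.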

Aurora kinase B = Aurora kinase B (Homo sapiens, UniProt Q96GD4); test: Inhibition of recombinant full-length human aurora B kinase expressed in baculovirus system at 10 uM using MBP as substrate incubated for 45 mins by ADP-glo kinase assay; settings: probe MBP
Sequence of Aurora kinase B (Q96GD4 whole entry): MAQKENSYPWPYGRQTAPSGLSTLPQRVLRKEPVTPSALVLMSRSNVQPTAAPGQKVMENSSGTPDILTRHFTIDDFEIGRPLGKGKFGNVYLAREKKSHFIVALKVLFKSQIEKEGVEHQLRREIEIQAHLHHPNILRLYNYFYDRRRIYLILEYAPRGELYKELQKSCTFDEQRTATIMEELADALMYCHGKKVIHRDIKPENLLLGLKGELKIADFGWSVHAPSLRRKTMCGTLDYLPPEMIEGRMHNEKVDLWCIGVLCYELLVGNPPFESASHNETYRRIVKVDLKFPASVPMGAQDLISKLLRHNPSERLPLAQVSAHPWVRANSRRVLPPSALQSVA
In short: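 Aurora B activity measured as ADP formation via coupled luciferase ADP-Glo luminescence; single-point at 10 μM, triplicate.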

CYP2C19 = CYP2C19 (Homo sapiens, UniProt P33261); test: Inhibition of human microsomal CYP2C19 expressed in baculovirus infected BTI-TN-5B1-4 cells at 10 uM incubated for 30 mins by luciferase assay relative to control; type: ADME; in short: as §1
Sequence of CYP2C19 (P33261 whole entry): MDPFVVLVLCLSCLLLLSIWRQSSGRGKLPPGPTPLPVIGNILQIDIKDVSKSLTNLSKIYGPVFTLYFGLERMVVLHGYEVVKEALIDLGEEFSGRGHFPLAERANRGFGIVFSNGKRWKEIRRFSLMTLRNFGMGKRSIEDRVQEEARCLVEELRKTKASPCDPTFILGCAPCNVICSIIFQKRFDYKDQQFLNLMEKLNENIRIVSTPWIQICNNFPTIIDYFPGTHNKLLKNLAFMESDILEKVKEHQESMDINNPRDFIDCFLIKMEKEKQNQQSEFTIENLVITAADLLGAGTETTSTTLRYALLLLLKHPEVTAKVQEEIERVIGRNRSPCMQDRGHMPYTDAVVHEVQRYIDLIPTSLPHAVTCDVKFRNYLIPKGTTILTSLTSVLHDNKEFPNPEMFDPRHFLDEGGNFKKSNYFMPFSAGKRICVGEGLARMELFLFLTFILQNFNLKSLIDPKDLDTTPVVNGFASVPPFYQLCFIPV

[5] = biological target: T3, Pteridine reductase, putative (Trypanosoma brucei) (UniProt Q581W1); test: Inhibition of Trypanosoma brucei PTR1 at 50 uM using H2B as substrate in presence of NADPH by photometric analysis relative to control
T3 sequence (whole entry): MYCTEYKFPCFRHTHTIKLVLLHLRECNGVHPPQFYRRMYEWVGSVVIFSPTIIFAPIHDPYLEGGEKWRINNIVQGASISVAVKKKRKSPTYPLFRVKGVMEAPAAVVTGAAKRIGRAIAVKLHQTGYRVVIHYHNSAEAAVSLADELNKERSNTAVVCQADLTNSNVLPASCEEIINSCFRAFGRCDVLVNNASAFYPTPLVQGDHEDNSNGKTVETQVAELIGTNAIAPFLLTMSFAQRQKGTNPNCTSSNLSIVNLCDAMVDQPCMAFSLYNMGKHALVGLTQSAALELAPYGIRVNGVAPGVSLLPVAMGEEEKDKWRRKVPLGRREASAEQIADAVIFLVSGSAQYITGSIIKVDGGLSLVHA

Trypanosoma brucei [6] = test: Antitrypanosomal activity against Trypanosoma brucei Lister 427 bloodstream form at 10 uM after 72 hrs by resazurin dye-based assay relative to control; type: functional
Trypanosoma brucei [7] = test: Potentiation of methotrexate-induced antitrypanosomal activity against Trypanosoma brucei Lister 427 bloodstream form at 10 uM after 72 hrs by resazurin dye-based assay; type: functional
CYP3A4 = CYP3A4 (Homo sapiens, UniProt P08684); test: Inhibition of human microsomal CYP3A4 expressed in baculovirus infected BTI-TN-5B1-4 cells at 10 uM incubated for 30 mins by luciferase assay relative to control; type: ADME; in short: as §1
Sequence of CYP3A4 (P08684 whole entry): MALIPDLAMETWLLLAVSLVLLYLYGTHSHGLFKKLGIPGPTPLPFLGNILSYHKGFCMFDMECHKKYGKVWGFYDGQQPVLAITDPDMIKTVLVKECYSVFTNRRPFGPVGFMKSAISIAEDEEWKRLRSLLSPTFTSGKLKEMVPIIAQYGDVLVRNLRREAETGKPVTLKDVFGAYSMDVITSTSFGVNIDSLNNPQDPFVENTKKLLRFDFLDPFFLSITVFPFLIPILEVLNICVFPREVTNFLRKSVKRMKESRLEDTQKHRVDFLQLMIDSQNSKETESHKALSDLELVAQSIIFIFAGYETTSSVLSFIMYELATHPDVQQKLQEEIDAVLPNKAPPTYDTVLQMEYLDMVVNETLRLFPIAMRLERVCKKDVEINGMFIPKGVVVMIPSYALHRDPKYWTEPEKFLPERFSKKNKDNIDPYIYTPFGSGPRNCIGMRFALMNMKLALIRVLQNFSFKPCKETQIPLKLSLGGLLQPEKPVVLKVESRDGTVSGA

Trypanosoma cruzi = test: Antitrypanosomal activity against Trypanosoma cruzi amastigote form infected in human U2OS cells assessed as parasite growth inhibition at 50 uM after 72 hrs relative to control; type: functional; settings: read-out: GI
In short: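 U2OS monolayers grown for 24 h, then infected with tissue-derived trypomastigotes of T. cruzi Y strain. Compounds were added 24 h after infection at 50 μM (single-point) or in dose-response, with 72 h exposure. Plates were fixed, stained and analysed by high-content imaging; activity was normalized to infected and non-infected controls. Means of at least two experiments; benznidazole as reference.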

CYP2C9 = CYP2C9 (Homo sapiens, UniProt P11712); test: Inhibition of human microsomal CYP2C9 expressed in baculovirus infected BTI-TN-5B1-4 cells at 10 uM incubated for 30 mins by luciferase assay relative to control; type: ADME; in short: as §1
Sequence of CYP2C9 (P11712 whole entry): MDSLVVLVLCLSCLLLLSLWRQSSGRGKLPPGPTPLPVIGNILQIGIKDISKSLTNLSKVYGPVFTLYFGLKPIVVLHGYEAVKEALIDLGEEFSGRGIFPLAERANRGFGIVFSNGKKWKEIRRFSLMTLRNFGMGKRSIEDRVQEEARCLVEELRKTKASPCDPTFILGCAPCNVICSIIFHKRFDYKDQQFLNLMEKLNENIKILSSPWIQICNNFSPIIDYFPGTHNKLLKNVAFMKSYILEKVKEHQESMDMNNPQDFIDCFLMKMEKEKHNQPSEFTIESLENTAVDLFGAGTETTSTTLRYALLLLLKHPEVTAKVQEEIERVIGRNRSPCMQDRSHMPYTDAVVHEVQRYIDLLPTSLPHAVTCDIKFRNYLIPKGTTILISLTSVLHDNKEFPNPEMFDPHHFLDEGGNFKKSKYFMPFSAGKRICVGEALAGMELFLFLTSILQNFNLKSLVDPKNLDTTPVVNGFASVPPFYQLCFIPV

[8] = Cytotoxicity against human THP1 cells assessed as viable cells at 100 uM after 72 hrs by MTT assay relative to control; type: cell-based, THP-1; settings: read-out: Activity
In short: (§2)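 THP-1-derived macrophages exposed to compounds for 72 h, tested at 100 μM or in dose-response; viability read by MTT colorimetric assay.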

Trypanosoma brucei [9] = test: Antitrypanosomal activity against Trypanosoma brucei Lister 427 bloodstream form assessed as parasite growth inhibition at 50 uM after 72 hrs by SYBR Green assay relative to control; type: functional
[10] = Cytotoxicity against human U2OS cells assessed as viable cells at 50 uM after 72 hrs by MTT assay relative to control; type: cell-based; settings: read-out: Activity
A549 = test: Cytotoxicity against human A549 cells assessed as growth inhibition at 10 uM after 48 hrs by CellTiter-Glo assay relative to control; values are per cent of control; settings: a549, 48 h, 10 µM
[11] = Cytotoxicity against human WI38 cells assessed as growth inhibition at 10 uM after 48 hrs by CellTiter-Glo assay relative to control; values are per cent of control; settings: WI38 cells
Trypanosoma brucei [12] = test: Antitrypanosomal activity against Trypanosoma brucei Lister 427 bloodstream form at 4 uM after 72 hrs by resazurin dye-based assay relative to control; type: functional
Cytochrome P450 3A4 = Cytochrome P450 3A4 (Homo sapiens, UniProt P08684); test: Inhibition of human microsomal CYP3A4 expressed in baculovirus infected BTI-TN-5B1-4 cells incubated for 30 mins by luciferase assay; type: ADME
Sequence of Cytochrome P450 3A4 (P08684 whole entry): as the sequence (P08684 whole entry) above

Cytochrome P450 2C9 = Cytochrome P450 2C9 (Homo sapiens, UniProt P11712); test: Inhibition of human microsomal CYP2C9 expressed in baculovirus infected BTI-TN-5B1-4 cells incubated for 30 mins by luciferase assay
Sequence of Cytochrome P450 2C9 (P11712 whole entry): as the sequence (P11712 whole entry) above

THP-1 = test: Cytotoxicity against human THP1 cells assessed as decrease in viable cells after 72 hrs by MTT assay; type: cell-based; settings: thp-1, 72 h; in short: as §2
U2OS = test: Cytotoxicity against human U2OS cells assessed as decrease in viable cells after 72 hrs by cell number count in anti-T. cruzi high content imaging assay; settings: u2os, 72 h

Row | SMILES | inhibition [1] [%] | cytotoxicity at 6 h, 10 µM [3] [%] | Activity (Trypanosoma brucei [4]) [%] | inhibition at 2 h, 10 µM (hERG (KCNH2)) [%] | inhibition at 0.5 h, 10 µM (CYP2D6) [%] | inhibition at 0.5 h, 10 µM (CYP1A2) [%] | inhibition of growth at 50 µM (Leishmania infantum) [%] | inhibition at 0.75 h, 10 µM (Aurora kinase B) [%] | inhibition at 0.5 h, 10 µM (CYP2C19) [%] | inhibition [5] | Activity (Trypanosoma brucei [6]) [%] | PF (Trypanosoma brucei [7]) | inhibition at 0.5 h, 10 µM (CYP3A4) [%] | inhibition of growth at 50 µM (Trypanosoma cruzi) [%] | inhibition at 0.5 h, 10 µM (CYP2C9) [%] | viability at 72 h, 100 µM [8] [%] | viability at 72 h, 50 µM [10] [%] | cell growth (% of control) (A549) [%] | cell growth (% of control) at 48 h, 10 µM [11] [%] | growth inhibition (GI) (Trypanosoma brucei [9]) | further results
1 | CN(C)c1ccc(/C=N/N=C(/N)S)c2ccccc12 | 5.85 | -1.7 | 63.83 | 43 | 57.9 | 98.4 | 58.3 | 0.89 | 21.7 | inactive | 26.17 | 1.27 | 22.8 | 8.05 | 10 | 9.31 | 99.5 |  |  |  | cell growth (% of control) at 48 h, 10 µM [2]: 122%; cell growth (% of control) (WI-38): 162.08%; inhibition of growth at 50 µM (Trypanosoma brucei [9]; Lister 427, 72 h, read-out: GI): 6.33%
2 | COc1cccc(OC)c1/C=N/NC(N)=S | 4.04 | -12.3 | 21.83 | -1.27 | 0.08 | 34.3 | 25.3 | -18.2 | -44.2 | 4.77% | 8.83 | 0.66 | -14.8 | 74.3 | -9.43 | 76.8 | 21.7 | 162.27 | 114 | inactive | 
3 | CN(Cc1cnc2nc(N)nc(N)c2n1)c1ccc(C(=O)N[C@@H](CCC(=O)O)C(=O)O)cc1 [METHOTREXATE] |  |  |  |  |  |  |  |  |  |  |  |  |  |  |  |  |  |  |  |  | Activity (Trypanosoma brucei [12]): 24.25%
4 | O=C(Cn1ccnc1[N+](=O)[O-])NCc1ccccc1 [BENZNIDAZOLE] |  |  |  |  |  |  |  |  |  |  |  |  |  |  |  |  |  |  |  |  | IC50 (Cytochrome P450 3A4): 98.2 µM; IC50 (Cytochrome P450 2C9): > 100 µM; CC50 (THP-1): Non-Toxic; CC50 (U2OS): Non-Toxic
5 | NC(=S)N/N=C/c1ccccc1[N+](=O)[O-] | 10.6 | -3.98 | 29.17 | -1.03 | -2.93 | 61.6 | 30.6 | -22.8 | -40.6 | 14.8% | 1.5 | 1.13 | -13.9 | 27.4 | -4.92 | 59.7 | 20.4 | 158.95 | 120 | inactive | 
